# Assay results reported in ChEMBL document CHEMBL1122774, “Tri- and tetrapeptide analogues of kinins as potential renal vasodilators” (J Med Chem, 1984).
# Square brackets hold non-standard residues; d marks the D form. Peptide text beside a SMILES is read from it. * marks the point of attachment. ξ: configuration not given here. Hydrocinnamoyl = O=C(CCc1ccccc1)*; ξαMeF = CC(N)(Cc1ccccc1)C(=O)O
# System: Canis familiaris
# Test: Renal vasodilator activity in anesthetized dogs and percent change in renal blood flow (RBF) was determined at 3 ug/kg min
# Format: functional, Canis lupus familiaris, Kidney
# Summary of the method: (§1)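 Primary screen in anesthetized dogs (7-17 kg). Drug infused separately at 3, 30 and 300 µg/(kg min), each infusion lasting 5 min, at about 15-min intervals. Read-outs are renal blood flow, mean arterial blood pressure, heart rate, and RVR (MABP / mean RBF), as percent change. Significance thresholds are defined per number of dogs; n = 1-3 dogs.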
row,Structure (SMILES),Change [%]
1,Cl.NCCCNC(=O)[C@@H]1Cc2ccccc2CN1C(=O)CCCc1ccc(O)cc1,3
2,CC(Cc1ccccc1)(NC(=O)[C@@H]1CCCN1C(=O)CCc1ccccc1)C(=O)N[C@@H](CCCN=C(N)N)C(=O)O (stereo partly drawn) (Hydrocinnamoyl-Pro-[ξαMeF]-Arg-OH),5
3,N=C(N)NCCC[C@H](NC(=O)[C@H](Cc1ccccc1)NC(=O)[C@@H]1CCCN1)C(=O)O (H-Pro-Phe-Arg-OH),4
4,CC(Cc1ccccc1)(NC(=O)[C@@H]1CCCN1C(=O)CCCCc1ccccc1)C(=O)N[C@@H](CCCN=C(N)N)C(=O)O (stereo partly drawn),4

# System: Canis familiaris
# Test: Renal vasodilator activity in anesthetized dogs and percent change in heart rate (HR) was determined at 300 ug/kg min
# Format: functional, Canis lupus familiaris
# Summary of the method: as §1
row,Structure (SMILES),Change [%]
1,Cl.NCCCNC(=O)[C@@H]1Cc2ccccc2CN1C(=O)CCCc1ccc(O)cc1,-1
2,CC(Cc1ccccc1)(NC(=O)[C@@H]1CCCN1C(=O)CCc1ccccc1)C(=O)N[C@@H](CCCN=C(N)N)C(=O)O (stereo partly drawn) (Hydrocinnamoyl-Pro-[ξαMeF]-Arg-OH),-1
3,N=C(N)NCCC[C@H](NC(=O)[C@H](Cc1ccccc1)NC(=O)[C@@H]1CCCN1)C(=O)O (H-Pro-Phe-Arg-OH),6
4,CC(Cc1ccccc1)(NC(=O)[C@@H]1CCCN1C(=O)CCCCc1ccccc1)C(=O)N[C@@H](CCCN=C(N)N)C(=O)O (stereo partly drawn),6

# System: Canis familiaris
# Test: Renal vasodilator activity in anesthetized dogs and percent change in renal vascular resistance (RVR) was determined at 30 ug/kg min
# Format: functional, Canis lupus familiaris
# Summary of the method: as §1
row,Structure (SMILES),Change [%]
1,Cl.NCCCNC(=O)[C@@H]1Cc2ccccc2CN1C(=O)CCCc1ccc(O)cc1,-6
2,CC(Cc1ccccc1)(NC(=O)[C@@H]1CCCN1C(=O)CCc1ccccc1)C(=O)N[C@@H](CCCN=C(N)N)C(=O)O (stereo partly drawn) (Hydrocinnamoyl-Pro-[ξαMeF]-Arg-OH),-5
3,N=C(N)NCCC[C@H](NC(=O)[C@H](Cc1ccccc1)NC(=O)[C@@H]1CCCN1)C(=O)O (H-Pro-Phe-Arg-OH),-2
4,CC(Cc1ccccc1)(NC(=O)[C@@H]1CCCN1C(=O)CCCCc1ccccc1)C(=O)N[C@@H](CCCN=C(N)N)C(=O)O (stereo partly drawn),1

# System: Canis familiaris
# Test: Renal vasodilator activity in anesthetized dogs and percent change in heart rate (HR) was determined at 30 ug/kg min
# Format: functional, Canis lupus familiaris
# Summary of the method: as §1
row,Structure (SMILES),Change [%]
1,Cl.NCCCNC(=O)[C@@H]1Cc2ccccc2CN1C(=O)CCCc1ccc(O)cc1,-2
2,CC(Cc1ccccc1)(NC(=O)[C@@H]1CCCN1C(=O)CCc1ccccc1)C(=O)N[C@@H](CCCN=C(N)N)C(=O)O (stereo partly drawn) (Hydrocinnamoyl-Pro-[ξαMeF]-Arg-OH),1
3,N=C(N)NCCC[C@H](NC(=O)[C@H](Cc1ccccc1)NC(=O)[C@@H]1CCCN1)C(=O)O (H-Pro-Phe-Arg-OH),3
4,CC(Cc1ccccc1)(NC(=O)[C@@H]1CCCN1C(=O)CCCCc1ccccc1)C(=O)N[C@@H](CCCN=C(N)N)C(=O)O (stereo partly drawn),-1

# System: Canis familiaris
# Test: Renal vasodilator activity in anesthetized dogs and percent change in mean arterial blood pressure (MABP) was determined at 30 ug/kg min
# Format: functional, Canis lupus familiaris
# Summary of the method: as §1
row,Structure (SMILES),Change [%]
1,Cl.NCCCNC(=O)[C@@H]1Cc2ccccc2CN1C(=O)CCCc1ccc(O)cc1,-1
2,CC(Cc1ccccc1)(NC(=O)[C@@H]1CCCN1C(=O)CCc1ccccc1)C(=O)N[C@@H](CCCN=C(N)N)C(=O)O (stereo partly drawn) (Hydrocinnamoyl-Pro-[ξαMeF]-Arg-OH),-3
3,N=C(N)NCCC[C@H](NC(=O)[C@H](Cc1ccccc1)NC(=O)[C@@H]1CCCN1)C(=O)O (H-Pro-Phe-Arg-OH),1
4,CC(Cc1ccccc1)(NC(=O)[C@@H]1CCCN1C(=O)CCCCc1ccccc1)C(=O)N[C@@H](CCCN=C(N)N)C(=O)O (stereo partly drawn),3

# System: Canis familiaris
# Test: Renal vasodilator activity in anesthetized dogs and percent change in mean arterial blood pressure (MABP) was determined at 3 ug/kg min
# Format: functional, Canis lupus familiaris
# Summary of the method: as §1
row,Structure (SMILES),Change [%]
1,Cl.NCCCNC(=O)[C@@H]1Cc2ccccc2CN1C(=O)CCCc1ccc(O)cc1,-2
2,CC(Cc1ccccc1)(NC(=O)[C@@H]1CCCN1C(=O)CCc1ccccc1)C(=O)N[C@@H](CCCN=C(N)N)C(=O)O (stereo partly drawn) (Hydrocinnamoyl-Pro-[ξαMeF]-Arg-OH),-2
3,N=C(N)NCCC[C@H](NC(=O)[C@H](Cc1ccccc1)NC(=O)[C@@H]1CCCN1)C(=O)O (H-Pro-Phe-Arg-OH),-1
4,CC(Cc1ccccc1)(NC(=O)[C@@H]1CCCN1C(=O)CCCCc1ccccc1)C(=O)N[C@@H](CCCN=C(N)N)C(=O)O (stereo partly drawn),1

# System: Canis familiaris
# Test: Renal vasodilator activity in anesthetized dogs and percent change in renal blood flow (RBF) was determined at 300 ug/kg min
# Format: functional, Canis lupus familiaris, Kidney
# Summary of the method: as §1
row,Structure (SMILES),Change [%]
1,Cl.NCCCNC(=O)[C@@H]1Cc2ccccc2CN1C(=O)CCCc1ccc(O)cc1,5
2,CC(Cc1ccccc1)(NC(=O)[C@@H]1CCCN1C(=O)CCc1ccccc1)C(=O)N[C@@H](CCCN=C(N)N)C(=O)O (stereo partly drawn) (Hydrocinnamoyl-Pro-[ξαMeF]-Arg-OH),1
3,N=C(N)NCCC[C@H](NC(=O)[C@H](Cc1ccccc1)NC(=O)[C@@H]1CCCN1)C(=O)O (H-Pro-Phe-Arg-OH),-3
4,CC(Cc1ccccc1)(NC(=O)[C@@H]1CCCN1C(=O)CCCCc1ccccc1)C(=O)N[C@@H](CCCN=C(N)N)C(=O)O (stereo partly drawn),3

# System: Canis familiaris
# Test: Renal vasodilator activity in anesthetized dogs and percent change in renal vascular resistance (RVR) was determined at 3 ug/kg min
# Format: functional, Canis lupus familiaris
# Summary of the method: as §1
row,Structure (SMILES),Change [%]
1,Cl.NCCCNC(=O)[C@@H]1Cc2ccccc2CN1C(=O)CCCc1ccc(O)cc1,-6
2,CC(Cc1ccccc1)(NC(=O)[C@@H]1CCCN1C(=O)CCc1ccccc1)C(=O)N[C@@H](CCCN=C(N)N)C(=O)O (stereo partly drawn) (Hydrocinnamoyl-Pro-[ξαMeF]-Arg-OH),-7
3,N=C(N)NCCC[C@H](NC(=O)[C@H](Cc1ccccc1)NC(=O)[C@@H]1CCCN1)C(=O)O (H-Pro-Phe-Arg-OH),-5
4,CC(Cc1ccccc1)(NC(=O)[C@@H]1CCCN1C(=O)CCCCc1ccccc1)C(=O)N[C@@H](CCCN=C(N)N)C(=O)O (stereo partly drawn),-2

# System: Canis familiaris
# Test: Renal vasodilator activity in anesthetized dogs and percent change in renal vascular resistance (RVR) was determined at 300 ug/kg min
# Format: functional, Canis lupus familiaris
# Summary of the method: as §1
row,Structure (SMILES),Change [%]
1,Cl.NCCCNC(=O)[C@@H]1Cc2ccccc2CN1C(=O)CCCc1ccc(O)cc1,-6
2,CC(Cc1ccccc1)(NC(=O)[C@@H]1CCCN1C(=O)CCc1ccccc1)C(=O)N[C@@H](CCCN=C(N)N)C(=O)O (stereo partly drawn) (Hydrocinnamoyl-Pro-[ξαMeF]-Arg-OH),0
3,N=C(N)NCCC[C@H](NC(=O)[C@H](Cc1ccccc1)NC(=O)[C@@H]1CCCN1)C(=O)O (H-Pro-Phe-Arg-OH),0
4,CC(Cc1ccccc1)(NC(=O)[C@@H]1CCCN1C(=O)CCCCc1ccccc1)C(=O)N[C@@H](CCCN=C(N)N)C(=O)O (stereo partly drawn),-2

# System: Canis familiaris
# Test: Renal vasodilator activity in anesthetized dogs and percent change in heart rate (HR) was determined at 3 ug/kg min
# Format: functional, Canis lupus familiaris
# Summary of the method: as §1
row,Structure (SMILES),Change [%]
1,Cl.NCCCNC(=O)[C@@H]1Cc2ccccc2CN1C(=O)CCCc1ccc(O)cc1,1
2,CC(Cc1ccccc1)(NC(=O)[C@@H]1CCCN1C(=O)CCc1ccccc1)C(=O)N[C@@H](CCCN=C(N)N)C(=O)O (stereo partly drawn) (Hydrocinnamoyl-Pro-[ξαMeF]-Arg-OH),8
3,N=C(N)NCCC[C@H](NC(=O)[C@H](Cc1ccccc1)NC(=O)[C@@H]1CCCN1)C(=O)O (H-Pro-Phe-Arg-OH),-6
4,CC(Cc1ccccc1)(NC(=O)[C@@H]1CCCN1C(=O)CCCCc1ccccc1)C(=O)N[C@@H](CCCN=C(N)N)C(=O)O (stereo partly drawn),-1

# System: Canis familiaris
# Test: Renal vasodilator activity in anesthetized dogs and percent change in mean arterial blood pressure (MABP) was determined at 300 ug/kg min
# Format: functional, Canis lupus familiaris
# Summary of the method: as §1
row,Structure (SMILES),Change [%]
1,Cl.NCCCNC(=O)[C@@H]1Cc2ccccc2CN1C(=O)CCCc1ccc(O)cc1,-2
2,CC(Cc1ccccc1)(NC(=O)[C@@H]1CCCN1C(=O)CCc1ccccc1)C(=O)N[C@@H](CCCN=C(N)N)C(=O)O (stereo partly drawn) (Hydrocinnamoyl-Pro-[ξαMeF]-Arg-OH),1
3,N=C(N)NCCC[C@H](NC(=O)[C@H](Cc1ccccc1)NC(=O)[C@@H]1CCCN1)C(=O)O (H-Pro-Phe-Arg-OH),-4
4,CC(Cc1ccccc1)(NC(=O)[C@@H]1CCCN1C(=O)CCCCc1ccccc1)C(=O)N[C@@H](CCCN=C(N)N)C(=O)O (stereo partly drawn),1

# System: Canis familiaris
# Test: Renal vasodilator activity in anesthetized dogs and percent change in renal blood flow (RBF) was determined at 30 ug/kg min
# Format: functional, Canis lupus familiaris, Kidney
# Summary of the method: as §1
row,Structure (SMILES),Change [%]
1,Cl.NCCCNC(=O)[C@@H]1Cc2ccccc2CN1C(=O)CCCc1ccc(O)cc1,6
2,CC(Cc1ccccc1)(NC(=O)[C@@H]1CCCN1C(=O)CCc1ccccc1)C(=O)N[C@@H](CCCN=C(N)N)C(=O)O (stereo partly drawn) (Hydrocinnamoyl-Pro-[ξαMeF]-Arg-OH),2
3,N=C(N)NCCC[C@H](NC(=O)[C@H](Cc1ccccc1)NC(=O)[C@@H]1CCCN1)C(=O)O (H-Pro-Phe-Arg-OH),3
4,CC(Cc1ccccc1)(NC(=O)[C@@H]1CCCN1C(=O)CCCCc1ccccc1)C(=O)N[C@@H](CCCN=C(N)N)C(=O)O (stereo partly drawn),1
